Laboratory results: ChEMBL document CHEMBL1125346, “Guanidinophenyl-substituted enol lactones as selective, mechanism-based inhibitors of trypsin-like serine proteases” (J Med Chem, 1992)

What was measured:
[1] = target: Chymotrypsinogen A (Bos taurus) (UniProt P00766); assay: Time for which maximum percent inhibition persists was determined against alpha-chymotrypsin (17 nM); format: functional
In short: (§1)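 Enzyme incubated with excess lactone added from DMSO stock (final 10% DMSO); aliquots over 2 h diluted into substrate: chymotrypsin Suc-AAPF-pNA 315 µM, pH 7.2, 410 nm; t-PA Spectrozyme t-PA 0.2 mM, Tris-imidazole pH 8.4, 405 nm; HNE MeO-Suc-AAPV-pNA 150 µM, pH 7.4, 410 nm; plasmin Ts-GPK-pNA 157.4 µM, pH 7.8, 404 nm; thrombin Ts-GPR-pNA 75 µM, pH 8.0, 408 nm; trypsin Z-VGR-pNA 155 µM, pH 7.2, 404 nm. Activity given relative to a no-lactone control. Some runs used a 10-min substrate-free delay after dilution. ∞ means no recovery over 2 h.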

[2] = target: Chymotrypsinogen A (Bos taurus) (UniProt P00766); assay: Time to reach maximum percent inhibition by the compound was determined against alpha-chymotrypsin (17 nM); format: functional
In short: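 α-Chymotrypsin with excess lactone (DMSO, 10% final) was sampled over 2 h into Suc-Ala-Ala-Pro-Phe-pNA (315 μM) in 0.2 M phosphate, pH 7.2. Absorbance at 410 nm gave the remaining activity versus a control without lactone. Minutes to maximal inhibition were taken.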

[3] = target: Chymotrypsinogen A (Bos taurus) (UniProt P00766); assay: Maximum percent inhibition by the compound was determined against Chymotrypsinogen (17 nM); in short: as §1
[4] = target: T1, Neutrophil elastase (Homo sapiens) (UniProt P08246); assay: Maximum percent inhibition by the compound was determined against human neutrophil elastase HNE(66 nM); in short: as §1
T1 sequence (whole entry): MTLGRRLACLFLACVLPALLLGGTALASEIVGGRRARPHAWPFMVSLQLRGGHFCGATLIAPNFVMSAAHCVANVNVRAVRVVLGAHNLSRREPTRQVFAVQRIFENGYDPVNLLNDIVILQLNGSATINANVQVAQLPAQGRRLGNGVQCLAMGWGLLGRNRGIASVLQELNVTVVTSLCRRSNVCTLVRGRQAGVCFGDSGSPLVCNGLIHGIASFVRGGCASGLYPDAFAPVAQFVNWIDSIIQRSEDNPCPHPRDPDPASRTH

[5] = target: T1, Neutrophil elastase (Homo sapiens); assay: Time to reach maximum percent inhibition by the compound was determined against human neutrophil elastase HNE(66 nM); format: functional
In short: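 HNE was incubated with excess lactone in 10% final DMSO. Aliquots drawn during 2 h went into MeO-Suc-Ala-Ala-Pro-Val-pNA (150 μM) in 0.1 M phosphate, 0.5 M NaCl, pH 7.4, read at 410 nm. Activity was set relative to a lactone-free control, and the time (min) to peak inhibition was noted.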

[6] = target: Plasminogen (Homo sapiens) (UniProt P00747); assay: Time to reach maximum percent inhibition by the compound was determined against plasmin(625 nM); format: functional
In short: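 Plasmin plus excess lactone (10% final DMSO) was sampled over 2 h into Ts-Gly-Pro-Lys-pNA (157.4 μM) in 0.05 M phosphate, pH 7.8. The slope at 404 nm, relative to an enzyme-only control, gave residual activity. Minutes needed to reach maximal inhibition were reported.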

[7] = target: Plasminogen (Homo sapiens) (UniProt P00747); assay: Substrate binding constant against plasmin
In short: (§2)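 Competitive substrate assay: lactone (DMSO, final 10% v/v) and chromogenic substrate combined in buffer, enzyme added, absorbance followed to steady state. Turnover-corrected semilog plot gives kobs; I0 vs I0/kobs replot (eq 6) with separately determined Km yields Ki and ka. Where no burst was seen, Ki was estimated from Km(app) replots using 15-s initial velocities. Buffers and substrates as in incubation assay.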

[8] = target: Plasminogen (Homo sapiens) (UniProt P00747); assay: Second order rate constant against plasmin; in short: as §2
[9] = target: Plasminogen (Homo sapiens) (UniProt P00747); assay: Time for which maximum percent inhibition persists was determined against plasmin(625 nM); * =no enzyme activity was recovered over 2 h; format: functional; in short: as §1
[10] = target: Plasminogen (Homo sapiens) (UniProt P00747); assay: Maximum percent inhibition by the compound was determined against plasmin(625 nM); in short: as §1
[11] = target: Plasminogen (Homo sapiens) (UniProt P00747); assay: Acylation rate constant against plasmin; in short: as §2
[12] = target: Tissue-type plasminogen activator (Homo sapiens) (UniProt P00750); assay: Maximum percent inhibition by the compound was determined against Tissue plasminogen activator (19.4 nM); in short: as §1
[13] = target: Tissue-type plasminogen activator (Homo sapiens) (UniProt P00750); assay: Time for which maximum percent inhibition persists was determined against Tissue plasminogen activator (19.4 nM); format: functional; in short: as §1
[14] = target: Tissue-type plasminogen activator (Homo sapiens) (UniProt P00750); assay: Time to reach maximum percent inhibition by the compound was determined against Tissue plasminogen activator (19.4 nM); format: functional
In short: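 Tissue plasminogen activator was exposed to excess lactone (10% final DMSO). Over 2 h, aliquots were diluted into Spectrozyme t-PA (0.2 mM) in Tris-imidazole, I 0.3, pH 8.4. Hydrolysis at 405 nm gave residual activity relative to an enzyme-only control. The time (min) to reach maximal percent inhibition was recorded.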

[15] = target: Prothrombin (Homo sapiens) (UniProt P00734); assay: Time to reach maximum percent inhibition by the compound was determined against thrombin (1.93 nM); format: functional
In short: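 Thrombin was incubated with excess lactone (DMSO, 10% final). Aliquots over 2 h were diluted into Ts-Gly-Pro-Arg-pNA (75 μM) in 0.05 M phosphate, 0.01 M EDTA, 10 g/L PEG 8000, 10 mg/L aprotinin, pH 8.0, and read at 408 nm against a no-lactone control. Time to maximal inhibition was recorded.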

[16] = target: T2, Serine protease 1 (Bos taurus) (UniProt P00760); assay: Substrate binding constant against trypsin; in short: as §2
T2 sequence (whole entry): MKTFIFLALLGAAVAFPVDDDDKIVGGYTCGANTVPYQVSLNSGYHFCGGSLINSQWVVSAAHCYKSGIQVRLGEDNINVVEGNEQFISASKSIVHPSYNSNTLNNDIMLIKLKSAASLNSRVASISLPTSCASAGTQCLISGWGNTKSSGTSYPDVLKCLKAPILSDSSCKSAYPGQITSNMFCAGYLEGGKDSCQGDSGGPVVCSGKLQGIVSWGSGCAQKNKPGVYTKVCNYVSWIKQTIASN

[17] = target: T2, Serine protease 1 (Bos taurus); assay: Second order rate constant against trypsin; in short: as §2
[18] = target: T2, Serine protease 1 (Bos taurus); assay: Time to reach maximum percent inhibition by the compound was determined against trypsin (14.6 nM); format: functional
In short: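 Trypsin was incubated with excess lactone added from DMSO stock (10% final DMSO). Aliquots taken over 2 h were diluted into Z-Val-Gly-Arg-pNA (155 μM) in 0.2 M phosphate, pH 7.2, and read at 404 nm. Activity came from the absorbance slope versus a no-lactone control. Reported are minutes to maximal inhibition and minutes it persisted; ∞ means no recovery within 2 h.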

[19] = target: T3, Urokinase-type plasminogen activator (Homo sapiens, UniProt P00749); assay: Decylation rate constant against Urokinase-type plasminogen activator
[20] = target: Prothrombin (Homo sapiens) (UniProt P00734); assay: Maximum percent inhibition by the compound was determined against thrombin (1.93 nM); in short: as §1
[21] = target: T2, Serine protease 1 (Bos taurus); assay: Acylation rate constant against trypsin; in short: as §2
Serine protease 1 = target: T4, Serine protease 1 (Bos taurus, UniProt P00760); assay: Decylation rate constant against trypsin
T4 sequence (P00760 whole entry): T2 sequence (whole entry)
In short: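 Trypsin incubated 30–45 min with excess lactone (same I0/E0 as incubation assay). Free inhibitor removed by two 1-h centrifugations at 0 °C. Activity recovery followed at room temperature against an inhibitor-free control carried through the same treatment; kd is the slope of ln remaining activity vs time. Substrate Z-Val-Gly-Arg-pNA 155 µM, 0.2 M phosphate pH 7.2, 404 nm.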

[22] = Ratio of initial inhibitor concentration to initial Chymotrypsinogen concentration
In short: (§3)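 Ratio I0/E0 of lactone to enzyme in the 2-h incubation assay; lactone added from DMSO stock to buffered enzyme (final 10% DMSO).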

[23] = Ratio of initial inhibitor concentration to initial HNE concentration; in short: as §3
[24] = Ratio of initial inhibitor concentration to initial Plasmin concentration; in short: as §3
[25] = Ratio of initial inhibitor concentration to initial t-PA concentration; in short: as §3
[26] = Ratio of initial inhibitor concentration to initial thrombin concentration; in short: as §3
[27] = Ratio of initial inhibitor concentration to initial trypsin concentration; in short: as §3
[28] = Ratio of initial inhibitor concentration to initial urokinase concentration; in short: as §3
[29] = target: T3, Urokinase-type plasminogen activator
[30] = target: T3, Urokinase-type plasminogen activator; remark: listed apart in the source
[31] = target: T3, Urokinase-type plasminogen activator; remark: listed apart in the source

Chain of Plasminogen (Homo sapiens) (P00747 97-580 limits assumed): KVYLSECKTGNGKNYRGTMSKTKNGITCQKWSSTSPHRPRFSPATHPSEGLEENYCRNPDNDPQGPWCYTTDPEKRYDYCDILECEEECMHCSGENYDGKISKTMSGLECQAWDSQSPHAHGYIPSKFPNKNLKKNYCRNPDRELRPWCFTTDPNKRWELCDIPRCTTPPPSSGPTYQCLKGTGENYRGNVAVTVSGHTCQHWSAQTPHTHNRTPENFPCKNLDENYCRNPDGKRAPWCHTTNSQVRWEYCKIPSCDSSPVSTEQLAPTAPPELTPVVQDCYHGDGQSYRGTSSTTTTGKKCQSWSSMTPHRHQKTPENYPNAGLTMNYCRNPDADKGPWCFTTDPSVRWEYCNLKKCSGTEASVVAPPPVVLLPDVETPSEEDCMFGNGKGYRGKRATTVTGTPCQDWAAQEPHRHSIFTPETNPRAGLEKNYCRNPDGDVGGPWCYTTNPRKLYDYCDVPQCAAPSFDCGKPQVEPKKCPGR
Chain of Plasminogen (Homo sapiens) (P00747 581-810 limits assumed): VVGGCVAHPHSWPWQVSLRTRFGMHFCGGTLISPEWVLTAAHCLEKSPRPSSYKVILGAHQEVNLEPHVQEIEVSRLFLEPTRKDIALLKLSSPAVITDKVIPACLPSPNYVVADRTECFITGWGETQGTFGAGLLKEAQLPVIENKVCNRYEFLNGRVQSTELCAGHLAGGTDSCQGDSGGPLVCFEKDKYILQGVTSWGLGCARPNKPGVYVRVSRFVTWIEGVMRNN
Chain of Tissue-type plasminogen activator (Homo sapiens) (P00750 36-562 limits assumed): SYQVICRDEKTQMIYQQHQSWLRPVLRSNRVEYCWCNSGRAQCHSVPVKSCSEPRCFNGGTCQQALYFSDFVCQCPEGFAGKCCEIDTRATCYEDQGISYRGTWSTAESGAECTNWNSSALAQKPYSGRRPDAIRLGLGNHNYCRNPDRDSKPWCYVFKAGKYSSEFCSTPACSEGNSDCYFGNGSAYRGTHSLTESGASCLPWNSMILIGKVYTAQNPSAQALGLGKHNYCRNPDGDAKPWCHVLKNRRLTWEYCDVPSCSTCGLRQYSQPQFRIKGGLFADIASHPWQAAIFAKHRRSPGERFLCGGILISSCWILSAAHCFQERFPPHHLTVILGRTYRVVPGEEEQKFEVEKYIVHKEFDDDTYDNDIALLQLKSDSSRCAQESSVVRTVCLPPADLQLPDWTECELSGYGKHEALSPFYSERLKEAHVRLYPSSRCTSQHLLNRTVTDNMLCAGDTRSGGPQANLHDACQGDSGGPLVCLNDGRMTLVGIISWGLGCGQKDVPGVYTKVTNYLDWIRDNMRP

TIME [1]: 0.75 h
TIME [2]: 0 h
inhibition [3]: 34%
inhibition [4]: 27%
TIME [5]: 0.5 h
TIME [6]: 0 h
Ks [7]: 63.7 µM
Rate [8]: 1.5 ka/Ks
TIME [9]: No enzyme activity
inhibition [10]: 79%
Ka [11]: 97 min⁻¹
inhibition [12]: 24%
TIME [13]: 0.5 h
TIME [14]: 0.25 h
TIME [15]: 0.25 h
Ks [16]: 9.4 µM
Rate [17]: 10 ka/Ks
TIME [18]: 0.333 h
Kd [19]: 0.00015 s⁻¹
inhibition [20]: 40%
Ka [21]: 91 min⁻¹
Kd (Serine protease 1): 3.3e-05 s⁻¹
Ratio [22]: 118 Io/Eo
Ratio [23]: 36 Io/Eo
Ratio [24]: 16 Io/Eo
Ratio [25]: 100 Io/Eo
Ratio [26]: 518 Io/Eo
Ratio [27]: 86 Io/Eo
Ratio [28]: 50 Io/Eo
Ks [29]: 0.12 µM
Rate [30]: 2 ka/Ks
Ka [31]: 0.24 min⁻¹
SMILES: C=C1CC(c2ccc(NC(=N)N)cc2)CC(=O)O1 (configuration not stated)
